Data published in ChEMBL document CHEMBL4002581, “Versiquinazolines A-K, Fumiquinazoline-Type Alkaloids from the Gorgonian-Derived Fungus Aspergillus versicolor LZD-14-1” (J Nat Prod, 2016).

Tests used:
[1] = Inhibition of thioredoxin reductase (unknown origin) measured after 5 mins by DTNB reduction assay; set-up: species or system Homo sapiens
Outline: (§1)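 TrxR inhibition was screened at 50 μM as % inhibition, and IC50 values are reported in μM. Curcumin was run as positive control. The procedure follows a previously described method.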

A2780 = assay: Cytotoxicity against human A2780 cells by MTT assay; type: functional, cell-based
Outline: (§2)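 Tetrazolium-based colorimetric (MTT) read-out of tumour-cell viability, run on A549 and A2780 lines.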

A549 = assay: Cytotoxicity against human A549 cells by MTT assay; type: functional, cell-based; outline: as §2
Homo sapiens = species on record: Homo sapiens; assay: Inhibition of thioredoxin reductase (unknown origin) at 50 uM measured after 5 mins by DTNB reduction assay relative to control; outline: as §1

SMILES | IC50 [1] | IC50 (A2780) | IC50 (A549) | inhibition (Homo sapiens)
O=C1[C@@H]2C[C@@]34O[C@@H](c5nc6ccccc6c(=O)n52)N1CN1[C@@H]3N(C(=O)C12CC2)c1ccccc14 | 12 µM | > 50 µM | > 50 µM | 83%
O=C1NCc2nc3ccccc3c(=O)n2[C@H]1C[C@]1(O)c2ccccc2N2C(=O)C3(CC3)N[C@H]21 | – | > 50 µM | > 50 µM | 28%
O=C1N[C@@H]2c3nc4ccccc4c(=O)n3[C@H]1C[C@]1(O)c3ccccc3N3C(=O)C4(CC4)N2[C@H]31 | – | > 50 µM | > 50 µM | 17%
C[C@H]1C(=O)N2c3ccccc3[C@@]3(O)C[C@H]4C(=O)N[C@H](c5nc6ccccc6c(=O)n54)N1[C@H]23 | – | > 50 µM | > 50 µM | 38%
C[C@@H]1N[C@@H]2N(C1=O)c1ccccc1[C@@]2(O)C[C@H]1C(=O)NCc2nc3ccccc3c(=O)n21 | – | > 50 µM | > 50 µM | 27%
O=C1N[C@H]2O[C@@]3(C[C@@H]1n1c2nc2ccccc2c1=O)c1ccccc1N1C(=O)C2(CC2)N[C@H]13 | – | > 50 µM | > 50 µM | 47%
COc1cc(/C=C/C(=O)CC(=O)/C=C/c2ccc(O)c(OC)c2)ccc1O | – | – | – | 25%
CC[C@H](C)[C@@H]1C(=O)N2c3ccccc3[C@@]3(O)C[C@H](n4cnc5ccccc5c4=O)C(=O)N1[C@@H]23 | – | > 50 µM | > 50 µM | 62%
C=CC(C)(C)[C@@]12C=C(OC)C(=O)N3[C@@H](C)C(=O)N[C@]31N(OC)c1ccccc12 | – | > 50 µM | > 50 µM | 13%
COC(=O)[C@@H]1C[C@]2(O)c3ccccc3N3C(=O)C4(CC4)N([C@@H](OC)c4nc5ccccc5c(=O)n41)[C@H]32 | 13 µM | > 50 µM | > 50 µM | 83%
O=C1NCc2nc3c(O)cccc3c(=O)n2[C@H]1Cc1c[nH]c2ccccc12 | – | > 50 µM | > 50 µM | 55%
C=CC(C)(C)[C@@]12C=C(OC)C(=O)N3[C@@H](C)C(=O)N[C@]31N(O)c1ccccc12 | 13 µM | > 50 µM | > 50 µM | 76%
C[C@H]1C(=O)N2c3ccccc3[C@@]34C[C@H]5C(=O)N(CN1[C@H]23)[C@@H](O4)c1nc2ccccc2c(=O)n15 | 20 µM | > 50 µM | > 50 µM | 64%
CC[C@H](C)[C@H]1C(=O)N2c3ccccc3[C@@]3(O)C[C@H]4C(=O)N[C@H](c5nc6ccccc6c(=O)n54)N1[C@H]23 | – | > 50 µM | > 50 µM | 43%
O=C1NCc2nc3ccccc3c(=O)n2[C@H]1C[C@@]12OCN3[C@@H]1N(C(=O)C31CC1)c1ccccc12 | – | > 50 µM | > 50 µM | 51%
